Assay results: the RNAGym collection of RNA variant scans (doi:10.1126/science.aae0568)
Fewer inactive variants are shown than the library holds.

B1: tRNA (parent)
chain: GUUCCGUUGGCGUAAUGGUAACGCGUCUCCCUCCUAAGGAGAAGACUGCGGGUUCGAGUCCCGUACGGAACG

Variants of: B1
Experiment: yeast fitness relative to wild type (ratio to wild type); higher = fitter; tRNA-Arg(CCU), competitive growth, 37 C, YPD
Outline: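 A pool of Saccharomyces cerevisiae strains, each with a tRNA-Arg(CCU) gene variant at the native genomic locus, was competed in YPD at 37°C for 24 hours across six parallel replicates. The variants had been chemically synthesised at a 3% per-site mutation rate over 69 sites, and gene amplicons before and after competition were read by 100-nucleotide paired-end sequencing. Darwinian fitness relative to wild type rested on changes in genotype frequencies. Genotypes required ≥ 100 starting reads, and estimates < 0.5 were set to 0.5.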

Row | Variant | yeast fitness
1 | G9A U32C C33G A37G G52A C55U A65U | 0.583
2 | A14U U16A C33G | ≤ 0.5
3 | C4U C24A A57U C60A G68C | ≤ 0.5
4 | A42G G68C A69G | 0.563
5 | C5U C34U A40C | ≤ 0.5
6 | G6A C11A U19A A69U | 0.577
7 | U26A G41C C46U | 0.797
8 | G41C C55A A70G | 0.551
9 | U35C G68U | 0.657
10 | C4A U19G A69C | 0.587
11 | C24A A43G G63U U64A | ≤ 0.5
12 | G25A G67A | 0.875
13 | A20U C61U C66U | 0.559
14 | A14G C24G G44C G58C G68U | ≤ 0.5
15 | A20C C30A C55A G67A | 0.534
16 | G6C C11G G44C | ≤ 0.5
17 | C33G A42U C61G | ≤ 0.5
18 | G9A G10C G17A G25A C31U | ≤ 0.5
19 | C5G G63A A69C | 0.614
20 | G18A A42C C61A | ≤ 0.5
21 | G10A C55A G68C | ≤ 0.5
22 | C5U G48A C55U | 0.558
23 | A21G G39C A69C | 0.536
24 | C5A U26G C60G C61U | ≤ 0.5

Row | Variant | yeast fitness
25 | C30A G44C U59A | ≤ 0.5
26 | C4U G25C | 0.999
27 | G48C C55A C61U | ≤ 0.5
28 | A42U A69G | 1.11
29 | C22G U26A C30A A42U | 0.692
30 | A45U C49A | 0.57
31 | C31G A45G U47A | 0.893
32 | A21U C27U C34A | 0.774
33 | A43G C55U C61U | 0.543
34 | A21G A45G C46G A70U | ≤ 0.5
35 | C22U C55U A65G | ≤ 0.5
36 | U2C U64G C66A | ≤ 0.5
37 | C5A G17A A36G A70G | ≤ 0.5
38 | G25C G50C G56A G58A | ≤ 0.5
39 | U7C G25A U28A G48C A70C | ≤ 0.5
40 | C5G C27A | 0.709
41 | U3G U35C A43U U54A A57C | ≤ 0.5
42 | U8A G9U A42C G52C | ≤ 0.5
43 | A37C G39A C60G C66A | ≤ 0.5
44 | U7A C30U G39A A40G G67A | ≤ 0.5
45 | C4U C5A A40C G68C | ≤ 0.5
46 | A21U A36C C49A C62U A65U | ≤ 0.5
47 | U3C G50A A57G | 0.632
48 | U3G G44C | 0.739

Row | Variant | yeast fitness
49 | C4G C11G C55U C61A | 0.567
50 | U8C C24U A42C G50U | 0.674
51 | A57U A65C A69C | ≤ 0.5
52 | A20G C30A G48A U64C | ≤ 0.5
53 | U2G A43U | 0.996
54 | C24G U32G A36G C60A A65U | ≤ 0.5
55 | G9C G10C | 0.68
56 | C5A C11G G41C G48C | ≤ 0.5
57 | C4U U7G C11G C46G | ≤ 0.5
58 | A14U G18C C29U A37U | ≤ 0.5
59 | G10A A45G U59C | 0.616
60 | A14G C29U G39A | 0.574
61 | G56C C60A | 0.587
62 | U47C C49A G51A C55A C60A | ≤ 0.5
63 | C11G A14G U26A U35A | ≤ 0.5
64 | C30G C46A A70G | 0.591
65 | C4A A15G G17A U32C C62A A69U | ≤ 0.5
66 | G9A A42C | 0.855
67 | C34G C46A C62U | 0.541
68 | U2C G50A U54A G67A | ≤ 0.5
69 | C4A C31A U35C A45U | ≤ 0.5
70 | C5G C61A G63C | ≤ 0.5
71 | G10C G67A | 0.673
72 | G17A U26C | 0.784

Row | Variant | yeast fitness
73 | U3C G6A C29G G58A | ≤ 0.5
74 | A21G C61G G67A | ≤ 0.5
75 | C34G G38C | 0.587
76 | G17C C34U | 0.529
77 | U3C G39A | 0.898
78 | C27A A42U | 0.702
79 | A14U A37U | ≤ 0.5
80 | G6C C24G C27G C29A C34U | 0.684
81 | A21U C24U A57U A65C A69C | ≤ 0.5
82 | C11U G39C C46U | 0.756
83 | C11G U16A C60A | ≤ 0.5
84 | C5A G38C | 0.732
85 | C5U U32C C49G G68C | 0.593
86 | A21G G67U A69C | 0.528
87 | C4U U16A A20G C66U | ≤ 0.5
88 | C5U G10A | 0.702
89 | U19A A42G G67U | 0.585
90 | C5G G38A | 0.729
91 | U13G C27U C31U C34G A40G G63C | ≤ 0.5
92 | A37G G41A G50A | ≤ 0.5
93 | C27G G48A U59G | ≤ 0.5
94 | G12A G25A U32C | 0.749
95 | G18A A20G U35C G58A C60G | 0.558
96 | C4A G9C C30A G39A G58A | ≤ 0.5

Row | Variant | yeast fitness
97 | C5G A21G C33A G68C A69U | ≤ 0.5
98 | G50A G63C | 0.737
99 | C5A U32G | 0.584
100 | C31U A37U A70U | 0.558
101 | U16G A21U A40C G58C A65C C66G | 0.515
102 | A43G C61A G67A | ≤ 0.5
103 | C5G U16A | 0.959
104 | G38C G41C C66U | ≤ 0.5
105 | C29U C34U G48C G52A | ≤ 0.5
106 | C46A U64A A65C | 0.978
107 | U28C G56C | 0.53
108 | G25A C27G A45U C55A | ≤ 0.5
109 | C31G A57U A69G | 0.774
110 | C27G A57G U59G | ≤ 0.5
111 | C11G G18C U26C C31G C46U C60G C61G A65C | 0.61
112 | C55G A69C | 0.593
113 | G17C U32A C46A A69U | ≤ 0.5
114 | A36G A57G C61U | 0.56
115 | C11A U35G | 0.514
116 | U8G U32C C66U | ≤ 0.5
117 | C31G A37U A42U A65C | ≤ 0.5
118 | G6A C22U C30G A36G | 0.621
119 | G44C A65G A70C | 0.682
120 | C31G G58C C62U | 0.838

Row | Variant | yeast fitness
121 | C30U C31A A40U G56A | ≤ 0.5
122 | A14G A40G C46U | 0.57
123 | U16C A40U A65U | 0.588
124 | C22G U47C U53G | 0.551
125 | C29G C62U G68A | 0.542
126 | C5U U26A G56C A65C | 0.53
127 | G18A G44A A57G | ≤ 0.5
128 | C4A G12C U13G C30U | 0.55
129 | U7A A21G C61G C66G | ≤ 0.5
130 | C4U A21G | 1.1
131 | C4G G17C C33G U47A | 0.689
132 | G10C A20U A42G C60G | ≤ 0.5
133 | C5G A20C C24U | ≤ 0.5
134 | C33G G38C G41C A43C U47G G67C | 0.582
135 | G23C U26G C33G A45C | ≤ 0.5
136 | G6A A15C A36U A65C | ≤ 0.5
137 | G18A A45C C49U | 0.667
138 | C24A C55A C62U A65C | 0.529
139 | U7A U8G C22U C30U A42G C61A | ≤ 0.5
140 | U3A A15C | 0.659
141 | G48C G51C A69U | ≤ 0.5
142 | C5U C33U C34U G58C G63A | ≤ 0.5
143 | G48A A57G C61U C62U | ≤ 0.5
144 | G17A C31U | 0.74

Row | Variant | yeast fitness
145 | G23C C27A A57U A69U | ≤ 0.5
146 | G10U A69C | 0.827
147 | C4U C22G C29G C31A A69C | ≤ 0.5
148 | G23A G63A | 0.7
149 | G12A U28A A40U | 0.647
150 | C27U G56A | 0.998
151 | U7A A14G G18C U54C | ≤ 0.5
152 | C4U U7A G68A | ≤ 0.5
153 | C4U U16G A43U | 1.13
154 | U7A C60A | 0.577
155 | G6A U13A U19C A40U G67A | ≤ 0.5
156 | C22G C30U A37G A43U G68U | ≤ 0.5
157 | U3A G9A U19A G44C G68C | ≤ 0.5
158 | A15C C29A G41A A43C | ≤ 0.5
159 | C5U C24U G41C | ≤ 0.5
160 | A42C G48C C55U | 0.557
161 | C11U A36G G44A C46U | 0.993
162 | A15C U19C C62A | 0.536
163 | C34G A57C G63A | ≤ 0.5
164 | G56A A69C | 1.04
165 | A20C G25C G44C G58A G68C | ≤ 0.5
166 | C5U C31U U47C | 0.701
167 | C4U C22U A45G C66G | ≤ 0.5
